# Reference: ChEMBL document CHEMBL1128333, “Derivatives of cis-2-amino-8-hydroxy-1-methyltetralin: mixed 5-HT1A-receptor agonists and dopamine D2-receptor antagonists” (J Med Chem, 1995)
# What was measured:
# [1] = tested on: Rattus norvegicus; test: Cage leaving response was studied in rats after subcutaneous administration of 32 uM/Kg of compound; 2/4; type: functional
# [2] = tested on: Rattus norvegicus; test: Change in body temperature in rats after subcutaneous administration; type: functional
# Summary of the method: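 Rectal temperature was taken with an electrical thermometer, probe inserted 3.5 cm, before and 30 min after sc injection in 0.9% NaCl. Values are the change from the preinjection reading, analysed by Tukey HSD versus saline-treated rats. Male Sprague–Dawley rats, 260–310 g.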
# [3] = species on record: Rattus norvegicus; test: 5-HIAA (5-Hydroxyindoleacetic acid) content of rat hippocampus reflecting 5-HT metabolism and turnover; type: functional; design: concentration or dose not given beside the values
# Summary of the method: (§1)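 Male Sprague–Dawley rats (260–310 g) received compound sc in 0.9% NaCl; saline controls. Rats were decapitated 35–45 min post-injection, and hippocampus and striatum were dissected and frozen. Tissue was homogenized in 0.1 M perchloric acid with α-methyl-5-hydroxytryptophan as internal standard, centrifuged and filtered, then analysed by HPLC-EC at 0.85 V (mobile phase pH 2.69, 35 °C). Values are percent of control, mean ± SEM.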
# [4] = species on record: Rattus norvegicus; test: 5-HT content of rat hippocampus reflecting 5-HT metabolism and turnover; type: functional; design: concentration or dose not given beside the values; summary of the method: as §1
# [5] = species on record: Rattus norvegicus; test: DA (dopamine) content of rat striatum reflecting DA metabolism and turnover; type: functional; summary of the method: as §1
# [6] = species on record: Rattus norvegicus; test: DOPAC (3,4-dihydroxyphenylacetic acid) content of rat striatum reflecting DA metabolism and turnover; type: functional; design: concentration or dose not given beside the values; summary of the method: as §1
# [7] = species on record: Rattus norvegicus; test: HVA (Homovanillic acid)content of rat striatum reflecting DA metabolism and turnover; type: functional; design: concentration or dose not given beside the values
# [8] = tested on: Rattus norvegicus; test: Flat body posture behavior was studied in rats after subcutaneous administration of 32 uM/Kg of compound; 0/4; type: functional
# Summary of the method: (§2)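 Test compounds were given at 32 μmol/kg and the reference 5-HT1A agonist at 1 μmol/kg. Flat body posture, forepaw treading and hind limb abduction were each scored as absent or present. Values are animals showing the behavior out of animals tested, analysed by Fisher's exact test. Male Sprague–Dawley rats, 260–310 g.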
# [9] = tested on: Rattus norvegicus; test: Forepaw treading (FPT) behavior was studied in rats after subcutaneous administration of 32 uM/Kg of compound; 0/4; type: functional; summary of the method: as §2
# [10] = species on record: Rattus norvegicus; test: Ratio of serotonin turnover (5HIAA to 5-HT) in rat brain hippocampus compared to control; type: functional; summary of the method: as §1
# [11] = species on record: Rattus norvegicus; test: Ratio of turnover (DOPAC to DA) in rat brain striatum compared to control.; type: functional; summary of the method: as §1
# [12] = biological target: D(2) dopamine receptor (Homo sapiens, UniProt P14416); test: In vitro binding affinity towards human Dopamine receptor D2A was determined in mouse fibroblast LtK cells using [3H]raclopride; type: cell-based
# Chain of D(2) dopamine receptor (P14416 whole entry): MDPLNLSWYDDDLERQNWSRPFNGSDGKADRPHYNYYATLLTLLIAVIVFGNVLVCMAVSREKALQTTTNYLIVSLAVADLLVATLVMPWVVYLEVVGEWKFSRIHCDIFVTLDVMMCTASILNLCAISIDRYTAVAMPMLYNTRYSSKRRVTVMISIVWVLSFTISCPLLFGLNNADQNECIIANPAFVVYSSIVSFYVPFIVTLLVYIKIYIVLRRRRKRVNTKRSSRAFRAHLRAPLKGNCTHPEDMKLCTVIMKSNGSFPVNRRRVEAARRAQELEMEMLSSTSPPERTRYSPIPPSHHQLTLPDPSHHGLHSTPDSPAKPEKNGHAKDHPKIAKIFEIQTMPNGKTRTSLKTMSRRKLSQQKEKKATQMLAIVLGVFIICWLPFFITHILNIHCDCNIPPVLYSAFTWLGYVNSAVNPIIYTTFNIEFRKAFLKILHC
# Summary of the method: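 Membranes from Ltk− mouse fibroblasts stably expressing human D2A receptors, at 80–100 pM receptor. Buffer was 50 mM Tris-HCl, 120 mM NaCl, 5 mM KCl, 1.5 mM CaCl2, 4 mM MgCl2, 1 mM EDTA, pH 7.4. Incubation with [3H]raclopride was 60 min at 22 °C, in duplicate, with 1 μM (+)-butaclamol for nonspecific binding. Bound ligand was separated on GF/B filters; data were fitted by nonlinear regression.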
# [13] = tested on: Rattus norvegicus; test: Cage leaving response was studied in rats after subcutaneous administration of 32 uM/Kg of compound; 0/5; type: functional
# [14] = tested on: Rattus norvegicus; test: Flat body posture behavior was studied in rats after subcutaneous administration of 32 uM/Kg of compound; 5/5; type: functional
# [15] = tested on: Rattus norvegicus; test: Forepaw treading (FPT) behavior was studied in rats after subcutaneous administration of 32 uM/Kg of compound; 5/5; type: functional
# [16] = biological target: T1, 5-hydroxytryptamine receptor 1A (Rattus norvegicus, UniProt P19327); test: Binding affinity for 5-hydroxytryptamine 1A receptor in rat brain tissue using [3H]8-OH-DPAT as radioligand; type: tissue-based
# T1 sequence (P19327 whole entry): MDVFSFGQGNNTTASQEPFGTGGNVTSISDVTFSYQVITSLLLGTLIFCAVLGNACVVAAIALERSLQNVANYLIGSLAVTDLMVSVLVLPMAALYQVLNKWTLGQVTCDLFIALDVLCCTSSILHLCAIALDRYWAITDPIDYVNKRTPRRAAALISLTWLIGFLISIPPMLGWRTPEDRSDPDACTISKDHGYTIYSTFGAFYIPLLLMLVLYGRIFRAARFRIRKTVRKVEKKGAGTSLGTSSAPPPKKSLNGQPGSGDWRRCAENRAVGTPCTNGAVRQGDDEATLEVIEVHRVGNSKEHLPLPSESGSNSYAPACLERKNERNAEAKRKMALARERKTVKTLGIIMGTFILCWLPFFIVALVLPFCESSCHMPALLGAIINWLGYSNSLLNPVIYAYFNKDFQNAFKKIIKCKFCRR
# Summary of the method: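 Membranes from male Sprague–Dawley rat cortex plus hippocampus, homogenized in 50 mM Tris-HCl with 4.0 mM CaCl2 and 5.7 mM ascorbic acid, pH 7.5, and preincubated 10 min at 37 °C with 10 μM pargyline. Assay used 5 mg/mL tissue and 2 nM [3H]-8-OH-DPAT, 10 min at 37 °C. Nonspecific binding was defined with 10 μM 5-HT. Bound ligand was separated on GF/B filters and counted; data were fitted by nonlinear regression.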
# [17] = tested on: Rattus norvegicus; test: Cage leaving response was studied in rats after subcutaneous administration of 32 uM/Kg of compound; 3/5; type: functional
# [18] = tested on: Rattus norvegicus; test: Flat body posture behavior was studied in rats after subcutaneous administration of 32 uM/Kg of compound; 0/5; type: functional
# [19] = tested on: Rattus norvegicus; test: Forepaw treading (FPT) behavior was studied in rats after subcutaneous administration of 32 uM/Kg of compound; 0/5; type: functional
# [20] = tested on: Rattus norvegicus; test: Cage leaving response was studied in rats after subcutaneous administration of 32 uM/Kg of compound; 4/5; type: functional
# [21] = tested on: Rattus norvegicus; test: Cage leaving response was studied in rats after subcutaneous administration of 32 uM/Kg of compound; 3/4; type: functional
Structure (SMILES),Change of body temperature [2] [°C],Control [3] [%],Control [4] [%],Control [5] [%],Control [6] [%],Control [7] [%],FBP [8],FPT [9],Ratio [10],Ratio [11],Ki [16] [nM],FBP [18],FPT [19],Cage leaving [20],further results
CCCN(CCC)[C@H]1CCc2cccc(O)c2[C@H]1C,-0.3,104,109,107,118,96,0,0,95,112,,,,,Cage leaving [1]: 2
CCCN(CCC)[C@@H]1CCc2cccc(C(=O)OC)c2[C@@H]1C,-2.7,78,122,112,167,194,,,64,152,,,,,Ki [12]: 58.8 nM; Cage leaving [13]: 0; FBP [14]: 5; FPT [15]: 5
CCCN(CCC)[C@@H]1CCc2cccc(C(C)=O)c2[C@@H]1C,-1.7,96,99,95,192,203,,,97,200,0.56,,,,Ki [12]: 40 nM; Cage leaving [13]: 0; FBP [14]: 5; FPT [15]: 5
CCCN(CCC)[C@H]1CCc2ccccc2[C@H]1C,0.1,112,107,113,92,111,,,104,81,> 1000,0,0,,Cage leaving [17]: 3
CCCN(CCC)[C@@H]1CCc2cccc(OS(=O)(=O)C(F)(F)F)c2[C@@H]1C,0,87,105,108,105,102,,,82,97,6.7,0,0,4,Ki [12]: 124 nM
CCCN(C(C)C)[C@@H]1CCc2cccc(O)c2[C@@H]1C,-0.3,93,96,74,116,225,,,97,155,81,0,0,4,Ki [12]: 614 nM
CCCN(CCC)[C@H]1CCc2cccc(-c3ccco3)c2[C@H]1C,0.1,121,108,103,102,109,0,0,107,98,44,,,,Cage leaving [21]: 3
CCCN(CCC)[C@H]1CCc2cccc(OS(=O)(=O)C(F)(F)F)c2[C@H]1C,0.1,91,97,107,107,99,,,80,99,236,0,0,,Cage leaving [17]: 3
CCCN(CCC)[C@@H]1CCc2cccc(-c3ccco3)c2[C@@H]1C,0.1,111,110,91,116,107,0,0,101,128,> 1000,,,,Cage leaving [21]: 3
CCCN(CCC)[C@H]1CCc2cccc(C(C)=O)c2[C@H]1C,0.1,93,99,95,130,93,0,0,93,110,138,,,,Cage leaving [21]: 3
CCCN(CCC)[C@@H]1CCc2cccc(C(=O)c3ccccc3)c2[C@@H]1C,0.1,92,101,105,117,111,,,89,110,2.6,0,0,4,
CCCN(CCC)[C@@H]1CCc2cccc(C(=O)NC(C)C)c2[C@@H]1C,-2.5,66,123,99,74,94,,,54,76,38,,,,Cage leaving [13]: 0; FBP [14]: 5; FPT [15]: 5
CCCN(C(C)C)[C@H]1CCc2cccc(OC)c2[C@H]1C,0,110,87,103,96,90,0,0,124,94,1420,,,,Cage leaving [1]: 2
CCCN(CCC)[C@H]1CCc2cccc(C(=O)c3ccccc3)c2[C@H]1C,0,114,93,102,112,97,,,123,109,,0,0,4,
CCCN(C(C)C)[C@H]1CCc2cccc(O)c2[C@H]1C,-0.1,79,97,110,86,100,,,80,77,,0,0,4,
CCCN(CCC)[C@H]1CCc2cccc(C(=O)NC(C)C)c2[C@H]1C,0,97,104,82,59,76,,,92,74,> 1000,0,0,4,
CCCN(C(C)C)[C@@H]1CCc2cccc(OC)c2[C@@H]1C,0.1,104,86,99,102,105,0,0,116,102,116,,,,Cage leaving [1]: 2
